Results on 1 molecule are retold here after ChEMBL document CHEMBL4373712, “Bioactivatable Pseudotripeptidization of Cyclic Dipeptides To Increase the Affinity toward Oligopeptide Transporter 1 for Enhanced Oral Absorption: An Application to Cyclo(l-Hyp-l-Ser) (JBP485)” (J Med Chem, 2019).

Data set [1] is described as follows: Oral bioavailability in rat. It counts as ADME, organism-based. The settings on record: in vivo.
In data set [2] the target is T1, Solute carrier family 15 member 1 (Rattus norvegicus, UniProt P51574).
T1 sequence (P51574 whole entry): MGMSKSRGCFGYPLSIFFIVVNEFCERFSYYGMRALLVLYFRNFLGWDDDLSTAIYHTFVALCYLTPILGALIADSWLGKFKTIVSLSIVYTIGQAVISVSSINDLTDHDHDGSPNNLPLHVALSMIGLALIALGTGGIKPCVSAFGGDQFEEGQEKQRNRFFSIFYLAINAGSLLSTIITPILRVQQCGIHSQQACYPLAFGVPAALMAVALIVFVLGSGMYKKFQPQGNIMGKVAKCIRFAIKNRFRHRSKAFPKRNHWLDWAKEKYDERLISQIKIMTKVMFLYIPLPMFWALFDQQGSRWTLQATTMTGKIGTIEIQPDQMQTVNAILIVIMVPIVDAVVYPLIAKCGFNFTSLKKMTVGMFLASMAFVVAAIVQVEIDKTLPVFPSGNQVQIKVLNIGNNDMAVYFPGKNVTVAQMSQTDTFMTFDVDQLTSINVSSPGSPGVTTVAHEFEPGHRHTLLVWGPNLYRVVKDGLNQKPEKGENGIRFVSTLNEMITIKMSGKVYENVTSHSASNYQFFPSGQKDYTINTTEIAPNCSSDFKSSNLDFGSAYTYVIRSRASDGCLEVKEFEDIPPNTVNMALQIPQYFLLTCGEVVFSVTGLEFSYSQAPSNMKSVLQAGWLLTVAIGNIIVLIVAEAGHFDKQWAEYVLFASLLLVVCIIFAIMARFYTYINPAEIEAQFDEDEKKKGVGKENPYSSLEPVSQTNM
Nature of the data set: Substrate activity at PEPT1 in Sprague-Dawley rat jejunum assessed as effective permeability at 5 mM measured after 15 to 120 mins by HPLC analysis. The following applies: 5000 µM. It is filed as ADME, tissue-based. Put shortly: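 In situ single-pass jejunal perfusion in fasted (12 h) male SD rats anaesthetised with urethane 1.5 g/kg i.p. About 10 cm of jejunum was perfused at 0.2 mL/min with pH 6.0 HEPES buffer containing 5 mM compound. Outflow was collected 15–120 min after steady state and assayed by HPLC. Peff was calculated from outlet/inlet concentration and volume ratios and segment radius and length.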

Data set [3] has as its target T1, Solute carrier family 15 member 1. Description: Ratio of compound effect for substrate activity at PEPT1 in Sprague-Dawley rat jejunum assessed as effective permeability in absence of non-metabolized PEPT1 substrate Gly-Sar to compound effect for substrate activity at PEPT1 in Sprague-Dawley rat jejunum assessed as effective permeability in presence of non-metabolized PEPT1 substrate Gly-Sar. It is filed as ADME.

The target in data set [4] is T2, Solute carrier family 15 member 1 (Homo sapiens, UniProt P46059).
T2 sequence (P46059 whole entry): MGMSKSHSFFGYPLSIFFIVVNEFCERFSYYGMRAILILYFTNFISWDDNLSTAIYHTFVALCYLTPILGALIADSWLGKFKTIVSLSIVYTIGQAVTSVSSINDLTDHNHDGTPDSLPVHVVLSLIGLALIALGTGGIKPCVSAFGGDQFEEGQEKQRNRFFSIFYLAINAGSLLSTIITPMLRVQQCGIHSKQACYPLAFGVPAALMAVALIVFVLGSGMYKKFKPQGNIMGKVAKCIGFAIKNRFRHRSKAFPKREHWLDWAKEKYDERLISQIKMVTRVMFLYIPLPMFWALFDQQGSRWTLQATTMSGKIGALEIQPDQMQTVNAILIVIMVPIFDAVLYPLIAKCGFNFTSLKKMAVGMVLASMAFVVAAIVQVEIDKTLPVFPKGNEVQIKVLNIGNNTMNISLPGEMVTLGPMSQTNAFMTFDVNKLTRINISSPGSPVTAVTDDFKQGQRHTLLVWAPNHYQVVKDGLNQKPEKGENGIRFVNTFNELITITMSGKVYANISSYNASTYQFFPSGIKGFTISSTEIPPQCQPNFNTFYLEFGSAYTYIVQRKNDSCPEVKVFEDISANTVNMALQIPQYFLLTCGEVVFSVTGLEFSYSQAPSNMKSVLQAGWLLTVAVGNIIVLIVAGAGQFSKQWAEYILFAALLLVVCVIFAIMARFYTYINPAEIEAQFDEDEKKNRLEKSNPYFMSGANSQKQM
Description: Substrate activity at PEPT1 in human Caco2 cells assessed as protein-mediated drug uptake at 0.5 mM measured after 10 mins in pH 6 HBSS buffer by UPLC-MS/MS analysis. It counts as ADME, cell-based. The settings on record: caco-2, pH 6, 10 min, 500 µM. Put shortly: (§1)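 Caco-2 cells incubated 10 min with 0.5 mM compound in HBSS at pH 6.0 or pH 7.4, washed three times in ice-cold PBS pH 7.4, homogenised. Protein by DC assay; drug by UPLC-MS/MS; n=3.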

The target in data set [5] is T2, Solute carrier family 15 member 1. Nature of the data set: Substrate activity at PEPT1 in human Caco2 cells assessed as protein-mediated drug uptake at 0.5 mM measured after 10 mins in pH 7.4 HBSS buffer by UPLC-MS/MS analysis. The following applies: caco-2, pH 7.4, 10 min, 500 µM. It counts as ADME, cell-based. The method, boiled down: as §1
For data set [6] the target is unchanged. Nature of the data set: Substrate activity at PEPT1 in human Caco2 cells assessed as inhibition of Gly-Sar uptake measured after 10 mins by UPLC-MS/MS analysis. It is filed as cell-based. The method, boiled down: (§2)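 Caco-2 cells with 0.5 mM Gly-Sar probe substrate and competitor at 0.5–50 mM. IC50 by nonlinear fitting; n=3.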
Data set [7] has the same target. Description: Substrate activity at PEPT1 in human Caco2 cells assessed as inhibition of Gly-Sar uptake by LC-MS/MS analysis. It counts as cell-based. Put shortly: as §2

Where a SMILES comes first, the peptide text is derived from it. [ ]: non-standard residue; d: D form. Hyp = O=C(O)[C@@H]1C[C@@H](O)CN1

In the case of `O=C(O)[C@H](CO)NC(=O)[C@@H]1C[C@@H](O)CN1` (H-[Hyp]-Ser-OH), the bioavailability (commonly the share of a dose that reaches the circulation, judged against a reference dose that is usually intravenous) in data set [1] is not above 100%. Moreover, the Peff entry in data set [2] is “Permeable”. The Ratio in data set [3] is given as 7.3. In addition, the figures for the Drug uptake result in data set [4] and in data set [5] were “Active” and “Not Active”, respectively. In addition, in data set [6], the IC50 (as a rule, the midpoint of a concentration-inhibition curve) worked out at 1760 µM. The Ki (usually the dissociation constant of the complex between target and ligand, obtained from inhibition or displacement) in data set [7] came to 2500 µM.
